Assay results: ChEMBL document CHEMBL4765243, “Discovery of Novel Bromophenol-Thiosemicarbazone Hybrids as Potent Selective Inhibitors of Poly(ADP-ribose) Polymerase-1 (PARP-1) for Use in Cancer” (J Med Chem, 2019)
Activity calls are given as the source filed them. The calls are words filed in the database; no cut-off is given here.

How the values were obtained:
Caco-2 = experiment: Antiproliferative activity against human Caco-2 cells assessed as cell growth inhibition at 20 uM incubated for 48 hrs by MTT assay relative to control; assay type: functional
[1] = Cytotoxicity against human HL7702 cells assessed as cell growth inhibition at 20 uM incubated for 48 hrs by MTT assay relative to control; assay type: cell-based; settings: HL7702 (L02) cells
[2] = biological target: T1, Poly [ADP-ribose] polymerase 1 (Homo sapiens, UniProt P09874); experiment: Inhibition of human recombinant GST-tagged PARP-1 expressed in Escherichia coli assessed as reduction in NAD+-dependent ADP ribosylation incubated for 30 mins in presence and NAD by resazurin dye based fluorescence analysis
T1 sequence (P09874 whole entry): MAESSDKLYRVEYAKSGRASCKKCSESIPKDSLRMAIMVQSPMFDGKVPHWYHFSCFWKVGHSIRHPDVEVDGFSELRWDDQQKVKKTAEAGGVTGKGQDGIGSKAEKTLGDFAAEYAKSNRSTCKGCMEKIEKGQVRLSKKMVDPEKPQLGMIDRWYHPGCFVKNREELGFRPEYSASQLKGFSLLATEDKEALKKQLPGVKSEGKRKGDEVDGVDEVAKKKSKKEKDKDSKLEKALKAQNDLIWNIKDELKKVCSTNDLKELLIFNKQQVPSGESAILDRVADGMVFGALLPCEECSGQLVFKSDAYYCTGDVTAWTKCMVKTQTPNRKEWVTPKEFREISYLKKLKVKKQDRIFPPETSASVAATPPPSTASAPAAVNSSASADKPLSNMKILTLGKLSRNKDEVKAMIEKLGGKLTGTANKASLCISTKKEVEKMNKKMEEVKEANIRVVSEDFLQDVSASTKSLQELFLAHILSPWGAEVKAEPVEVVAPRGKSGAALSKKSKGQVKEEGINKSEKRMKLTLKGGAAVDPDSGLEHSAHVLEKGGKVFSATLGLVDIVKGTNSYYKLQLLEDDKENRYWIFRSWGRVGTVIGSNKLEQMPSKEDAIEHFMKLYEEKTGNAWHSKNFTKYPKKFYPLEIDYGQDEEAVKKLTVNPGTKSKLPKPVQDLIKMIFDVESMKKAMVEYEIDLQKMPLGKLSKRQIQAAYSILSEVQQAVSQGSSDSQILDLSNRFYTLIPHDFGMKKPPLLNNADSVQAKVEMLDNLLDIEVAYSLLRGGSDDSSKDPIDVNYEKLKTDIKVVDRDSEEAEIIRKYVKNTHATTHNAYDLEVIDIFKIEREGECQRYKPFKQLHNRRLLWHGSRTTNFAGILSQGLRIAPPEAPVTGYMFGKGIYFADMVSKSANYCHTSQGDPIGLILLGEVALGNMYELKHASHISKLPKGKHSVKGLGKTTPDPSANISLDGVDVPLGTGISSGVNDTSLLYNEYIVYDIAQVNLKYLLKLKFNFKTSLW

[3] = Selectivity index, ratio of IC50 for inhibition of human recombinant N-terminal GST-tagged PARP-2 to IC50 for inhibition of human recombinant GST-tagged PARP-1
[4] = biological target: T1, Poly [ADP-ribose] polymerase 1; experiment: Inhibition of PARP-1 in human SKOV3 cells assessed as decrease in MCM3 protein expression level at 2.5 to 10 uM incubated for 48 hrs by western blot analysis; assay type: cell-based; settings: SK-OV-3, dose 2.5-10 µM
Procedure, shortened: (§1)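 SK-OV-3 cells were grown in McCOY's 5A, seeded in 6-well plates and treated for 48 h. Lysate proteins were separated by 8-15 % SDS-PAGE and transferred to PVDF membranes. Membranes were blocked in 5 % nonfat milk, probed with primary antibody overnight at 4 °C and with HRP secondary antibody for 1 h at room temperature, then detected by enhanced chemiluminescence. Images are representative of 3 independent experiments.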

[5] = biological target: T1, Poly [ADP-ribose] polymerase 1; experiment: Inhibition of PARP-1 in human SKOV3 cells assessed as decrease in MCM4 protein expression level at 2.5 to 10 uM incubated for 48 hrs by western blot analysis; assay type: cell-based; settings: SK-OV-3, dose 2.5-10 µM; procedure, shortened: as §1
SK-OV-3 [6] = experiment: Induction of cell cycle arrest in human SKOV3 cells assessed as reduction in CDK1 expression at 2.5 to 10 uM incubated for 48 hrs by western blot analysis; assay type: functional, cell-based; settings: dose 2.5-10 µM
SK-OV-3 [7] = experiment: Induction of autophagy in human SKOV3 cells assessed as increase in formation of autophagosomes at 10 uM incubated for 48 hrs by TEM analysis; assay type: functional, cell-based
Procedure, shortened: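 SK-OV-3 cells exposed to 10 µM for 48 h, then fixed, dehydrated and resin-embedded. 200 nm sections on formvar grids, counterstained with uranyl acetate and lead citrate, imaged by transmission electron microscopy.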

SK-OV-3 [8] = experiment: Induction of autophagy in human SKOV3 cells assessed as LC3-II protein expression at 10 uM incubated for 48 hrs by western blot analysis; assay type: functional, cell-based
Procedure, shortened: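 SK-OV-3 cells in 6-well plates treated 48 h. Lysates separated by 8-15% SDS-PAGE and transferred to PVDF. Membranes blocked in 5% milk and probed overnight at 4 °C with LC3 or Beclin 1 antibodies. HRP secondary applied 1 h at room temperature; detection by ECL.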

SK-OV-3 [9] = experiment: Antitumor activity against human SKOV3 cells xenografted in Balb/c nude mouse assessed as tumor growth inhibition administered orally for 21 days and measured every third day; assay type: functional, cell-based; settings: dose 25-50 mg/kg, time 21.0 day
Procedure, shortened: (§2)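 Female BALB/c nu/nu mice, 6-8 weeks old, kept under SPF conditions. Each received 5×10^6 SK-OV-3 cells s.c. At 80–120 mm3 tumour volume, mice were split into four groups (n=6). […] Caliper measurement every three days; volume = X × (Y2/2).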

[10] = Toxicity in Balb/c nude mouse xenografted with human SKOV3 cells assessed as change in body weight at 25 mg/kg, po for 21 days and measured every third day; assay type: organism-based; settings: in vivo, 504 h, time 21 day; procedure, shortened: as §2
SK-OV-3 [11] = experiment: Antitumor activity against human SKOV3 cells xenografted in Balb/c nude mouse assessed as increase in gamma-H2AX expression in tumor at 25 to 50 mg/kg, po for 21 days by immunohistochemistry analysis; assay type: functional, organism-based; settings: dose 25-50 mg/kg, time 21.0 day
Procedure, shortened: (§3)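 SK-OV-3 xenografts in female BALB/c nude mice were dosed orally at 25 or 50 mg/kg in 0.5% CMC-Na for 21 days. Tumours were then snap-frozen in liquid nitrogen or fixed in 10% neutral-buffered formalin. Analysis used western blotting, H&E and immunohistochemistry on paraffin sections (Ki67, γ-H2AX).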

[12] = Toxicity in Balb/c nude mouse xenografted with human SKOV3 cells assessed as histological changes in liver at 25 to 50 mg/kg, po for 21 days by H and E staining based microscopic analysis; assay type: organism-based; settings: in vivo, 504 h, dose 25-50 mg/kg, time 21 day; procedure, shortened: as §3
[13] = Toxicity in Balb/c nude mouse xenografted with human SKOV3 cells assessed as histological changes in kidney at 25 to 50 mg/kg, po for 21 days by H and E staining based microscopic analysis; assay type: organism-based; settings: in vivo, 504 h, dose 25-50 mg/kg, time 21 day; procedure, shortened: as §3
[14] = Cmax in Sprague-Dawley rat at 2 mg/kg, iv by LC/MS/MS analysis; assay type: ADME, organism-based; design: route intravenous, dose 2 mg/kg; settings: in vivo
Procedure, shortened: (§4)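 Male Sprague-Dawley rats, 4 per group, dosed once orally at 10 mg/kg or intravenously at 2 mg/kg. Blood taken from the saphenous vein for plasma. Drug levels measured by LC-MS-MS, with parameters derived by noncompartmental analysis.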

[15] = AUC (0 to infinity) in Sprague-Dawley rat at 2 mg/kg, iv by LC/MS/MS analysis; assay type: ADME, organism-based; design: route intravenous, time infinity, dose 2 mg/kg; settings: in vivo
[16] = Half-life in Sprague-Dawley rat at 2 mg/kg, iv by LC/MS/MS analysis; assay type: ADME, organism-based; settings: in vivo; procedure, shortened: as §4
[17] = MRT in Sprague-Dawley rat at 2 mg/kg, iv by LC/MS/MS analysis; assay type: ADME, organism-based; settings: in vivo; procedure, shortened: as §4
[18] = Acute toxicity in SPF Kunming mouse assessed as abnormality at 100 to 1000 mg/kg, po administered as single dose and measured upto 14 days post drug administration; assay type: organism-based; settings: in vivo, 336 h, dose 100-1000 mg/kg, time <=14 day
Procedure, shortened: (§5)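 Single oral dose groups at 0 (physiological saline blank, equal volume), 100, 500 and 1000 mg/kg. Mice housed with free access to water and food in stainless cages, 25 ± 1 °C, 12-h light/dark cycle. Survival, body weight and abnormalities recorded up to 14 days post-treatment.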

[19] = Acute toxicity in SPF Kunming mouse assessed as change in body weight at 100 to 1000 mg/kg, po administered as single dose and measured upto 14 days post drug administration; assay type: organism-based; settings: in vivo, 336 h, dose 100-1000 mg/kg, time <=14 day; procedure, shortened: as §5
[20] = Subacute toxicity in SPF Kunming mouse assessed as change in body weight at 1000 mg/kg, po administered for 14 days and measured on day 14; assay type: organism-based; settings: in vivo, 336 h, time 14 day
Procedure, shortened: (§6)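 Twenty SPF Kunming mice (18 - 22 g), half male and half female, randomised into 2 groups of 5 males + 5 females. Treated group dosed orally at 1000 mg/kg once daily for 14 days. Death, clinical signs and body weight monitored. After 14 days: isoflurane anaesthesia, decapitation, tissues collected for H&E histology.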

[21] = Subacute toxicity in SPF Kunming mouse assessed as change in liver at 1000 mg/kg, po administered for 14 days by H and E staining based microscopic analysis; assay type: organism-based; settings: in vivo, 336 h, time 14 day; procedure, shortened: as §6
[22] = Subacute toxicity in SPF Kunming mouse assessed as change in heart at 1000 mg/kg, po administered for 14 days by H and E staining based microscopic analysis; assay type: organism-based; settings: in vivo, 336 h, time 14 day; procedure, shortened: as §6
SK-OV-3 [23] = experiment: animal or person; settings: Mus musculus, SK-OV-3, po, 504 h, read-out: INH

## COc1cc(/C=N/NC(N)=S)c(Br)c(Br)c1OC
Caco-2
  inhibition at 20 µM: 59.6%
[1]
  inhibition at 48 h, 20 µM: 89.9%
[2]
  IC50: 29.5 nM
[3]
  Ratio IC50: > 33.9
[4]
  inhibition: Active
[5]
  inhibition: Active
SK-OV-3 [6]
  Activity: Active
SK-OV-3 [7]
  Activity: Active
SK-OV-3 [8]
  Activity: Active
SK-OV-3 [9]
  inhibition: Dose-dependent effect
[10]
  Activity: Non-Toxic
SK-OV-3 [11]
  Activity: Active
[12]
  Activity: Non-Toxic
[13]
  Activity: Non-Toxic
[14]
  Cmax: 1250 nM
[15]
  AUC: 0.886 µM·h
[16]
  half-life: 47.4 min
[17]
  MRT: 68.4 min
[18]
  Activity: Non-Toxic
[19]
  Activity: Non-Toxic
[20]
  Activity: Non-Toxic
[21]
  Activity: Non-Toxic
[22]
  Activity: Non-Toxic
SK-OV-3 [23]
  inhibition in vivo at 25 mg/kg: 70%
